# ChEMBL document CHEMBL4354819, “Discovery of Novel Small Molecule Dual Inhibitors Targeting Toll-Like Receptors 7 and 8” (J Med Chem, 2019)
# The source made the active and inactive calls. No cut-off for these calls is given here.
# Legend:
# Toll-like receptor 8 = target: T1, Toll-like receptor 8 (Homo sapiens, UniProt Q9NR97); test: Inhibition of human TLR8 expressed in HEK293 cells assessed as reduction in ssRNA-induced NFkappaB production incubated for 16 hrs by quanti-blue SEAP assay; type: cell-based
# T1 sequence (Q9NR97 whole entry): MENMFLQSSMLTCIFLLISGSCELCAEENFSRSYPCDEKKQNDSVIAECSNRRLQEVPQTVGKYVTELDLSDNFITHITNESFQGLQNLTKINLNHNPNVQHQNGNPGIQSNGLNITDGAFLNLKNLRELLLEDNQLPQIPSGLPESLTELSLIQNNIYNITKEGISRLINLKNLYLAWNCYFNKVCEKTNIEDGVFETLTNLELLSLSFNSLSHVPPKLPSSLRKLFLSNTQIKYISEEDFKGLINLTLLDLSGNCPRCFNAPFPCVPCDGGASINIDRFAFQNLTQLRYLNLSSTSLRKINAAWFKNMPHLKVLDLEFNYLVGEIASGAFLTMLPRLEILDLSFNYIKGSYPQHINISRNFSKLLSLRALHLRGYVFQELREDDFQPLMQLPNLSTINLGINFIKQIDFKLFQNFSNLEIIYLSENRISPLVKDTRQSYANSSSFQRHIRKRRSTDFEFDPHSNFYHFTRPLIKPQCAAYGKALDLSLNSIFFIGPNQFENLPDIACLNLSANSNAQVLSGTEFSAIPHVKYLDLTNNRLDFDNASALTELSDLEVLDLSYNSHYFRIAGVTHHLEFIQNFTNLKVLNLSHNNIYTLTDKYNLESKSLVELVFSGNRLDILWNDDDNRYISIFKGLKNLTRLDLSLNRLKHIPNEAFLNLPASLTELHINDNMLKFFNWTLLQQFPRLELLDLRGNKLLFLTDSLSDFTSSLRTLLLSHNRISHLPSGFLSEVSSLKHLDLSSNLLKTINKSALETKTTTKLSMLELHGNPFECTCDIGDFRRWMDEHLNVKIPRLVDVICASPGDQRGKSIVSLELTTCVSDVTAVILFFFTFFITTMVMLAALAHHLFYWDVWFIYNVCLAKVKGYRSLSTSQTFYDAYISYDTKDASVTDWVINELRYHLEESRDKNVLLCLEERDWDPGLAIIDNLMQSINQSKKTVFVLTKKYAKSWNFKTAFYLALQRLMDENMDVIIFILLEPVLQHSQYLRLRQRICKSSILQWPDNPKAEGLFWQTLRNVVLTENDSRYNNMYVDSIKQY
# In short: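 HEK 293 hTLR8 SEAP reporter cells were stimulated with ssRNA (ssRNA-Lyo-40) and incubated with compound for 16 h. Data were normalized as (raw − untreated)/(ligand + solvent − untreated), with ligand + solvent set as 100%. Mean ± s.d., n = 3 independent experiments.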
# THP-1 = test: Inhibition of IFN mediated immune response in human THP1 cells assessed as inhibition of G3-YSD-induced cGAS signalling pathway at 20 uM incubated for 16 hrs by luciferase assay; type: functional, cell-based
# In short: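 THP1-Dual monocytes carrying Lucia luciferase and SEAP reporters were stimulated with 3p-hpRNA (RIG-I agonist) or Y-form dsDNA G3-YSD (cGAS agonist), with or without compound. Secreted Lucia luciferase luminescence was measured as the type I IFN read-out. Mean ± s.d., n = 3 independent experiments.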
# [1] = target: T2, Toll-like receptor 8 (Homo sapiens) (UniProt Q9NR97); test: Inhibition of human TLR8 expressed in HEK293 cells assessed as reduction in R848-induced NFkappaB production incubated for 16 hrs by quanti-blue SEAP assay; type: cell-based
# T2 sequence (whole entry): T1 sequence (Q9NR97 whole entry)
# In short: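 HEK 293-Blue cells stably expressing hTLR7 or hTLR8 with an inducible SEAP reporter were incubated 16 h with compound under 1 µg/mL R848 stimulation. SEAP was read at 620 nm. Data were normalized to the R848 control, and IC50 was taken from concentration-response curves. […] Mean ± s.d., n = 3 independent experiments.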
# [2] = target: T3, Toll-like receptor 9 (Homo sapiens) (UniProt Q9NR96); test: Inhibition of human TLR9 expressed in HEK293 cells assessed as reduction in ODN-2006-induced NFkappaB production at 3 to 5 uM incubated for 16 hrs by quanti-blue SEAP assay; type: cell-based
# T3 sequence (whole entry): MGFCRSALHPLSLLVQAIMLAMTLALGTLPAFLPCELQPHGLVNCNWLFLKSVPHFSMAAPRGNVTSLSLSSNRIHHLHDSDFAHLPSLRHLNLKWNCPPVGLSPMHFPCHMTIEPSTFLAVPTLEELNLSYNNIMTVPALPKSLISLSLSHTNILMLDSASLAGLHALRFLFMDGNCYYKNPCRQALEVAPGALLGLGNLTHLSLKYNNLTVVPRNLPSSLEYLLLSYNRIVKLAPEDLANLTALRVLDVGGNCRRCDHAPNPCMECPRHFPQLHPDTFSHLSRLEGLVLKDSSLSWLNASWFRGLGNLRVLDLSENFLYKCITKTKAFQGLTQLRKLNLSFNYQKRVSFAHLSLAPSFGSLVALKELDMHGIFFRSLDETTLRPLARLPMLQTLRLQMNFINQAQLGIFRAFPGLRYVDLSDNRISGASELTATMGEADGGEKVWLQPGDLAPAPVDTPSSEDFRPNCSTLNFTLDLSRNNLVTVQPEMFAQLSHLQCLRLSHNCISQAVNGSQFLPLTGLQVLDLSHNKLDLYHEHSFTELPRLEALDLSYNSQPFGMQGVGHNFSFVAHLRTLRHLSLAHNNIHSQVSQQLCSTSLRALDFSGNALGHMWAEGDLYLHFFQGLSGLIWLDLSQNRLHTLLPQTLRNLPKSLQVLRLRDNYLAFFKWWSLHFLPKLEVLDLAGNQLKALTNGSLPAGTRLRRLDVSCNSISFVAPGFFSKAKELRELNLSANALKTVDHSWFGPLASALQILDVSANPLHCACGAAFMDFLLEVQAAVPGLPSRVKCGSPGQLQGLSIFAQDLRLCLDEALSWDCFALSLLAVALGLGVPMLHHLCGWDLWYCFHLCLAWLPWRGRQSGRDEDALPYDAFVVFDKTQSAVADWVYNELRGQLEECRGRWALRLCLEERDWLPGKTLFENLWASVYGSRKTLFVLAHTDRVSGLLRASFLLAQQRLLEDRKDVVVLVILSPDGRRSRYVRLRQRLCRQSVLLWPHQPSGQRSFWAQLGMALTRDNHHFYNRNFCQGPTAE
# In short: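 Selectivity panel in stably transfected HEK 293-Blue cells, each overexpressing one human TLR with an inducible SEAP reporter. Agonists: Pam3CSK4 (TLR1/2), Pam2CSK4 (TLR2/6), poly(I:C) (TLR3), LPS (TLR4), R848 (TLR7/8), ODN 2006 (TLR9). Cells were exposed to compound for 16 h. Activity = (raw − untreated)/(ligand + solvent − untreated), with ligand + solvent set as 100%.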
# [3] = target: Toll-like receptor 7 (Mus musculus) (UniProt P58681); test: Inhibition of endogenous mouse TLR7 in mouse RAW264.7 cells assessed as resiquimod-induced NO production at 1.25 uM incubated for 18 to 24 hrs
# Sequence of Toll-like receptor 7 (Mus musculus) (P58681 whole entry, looked up): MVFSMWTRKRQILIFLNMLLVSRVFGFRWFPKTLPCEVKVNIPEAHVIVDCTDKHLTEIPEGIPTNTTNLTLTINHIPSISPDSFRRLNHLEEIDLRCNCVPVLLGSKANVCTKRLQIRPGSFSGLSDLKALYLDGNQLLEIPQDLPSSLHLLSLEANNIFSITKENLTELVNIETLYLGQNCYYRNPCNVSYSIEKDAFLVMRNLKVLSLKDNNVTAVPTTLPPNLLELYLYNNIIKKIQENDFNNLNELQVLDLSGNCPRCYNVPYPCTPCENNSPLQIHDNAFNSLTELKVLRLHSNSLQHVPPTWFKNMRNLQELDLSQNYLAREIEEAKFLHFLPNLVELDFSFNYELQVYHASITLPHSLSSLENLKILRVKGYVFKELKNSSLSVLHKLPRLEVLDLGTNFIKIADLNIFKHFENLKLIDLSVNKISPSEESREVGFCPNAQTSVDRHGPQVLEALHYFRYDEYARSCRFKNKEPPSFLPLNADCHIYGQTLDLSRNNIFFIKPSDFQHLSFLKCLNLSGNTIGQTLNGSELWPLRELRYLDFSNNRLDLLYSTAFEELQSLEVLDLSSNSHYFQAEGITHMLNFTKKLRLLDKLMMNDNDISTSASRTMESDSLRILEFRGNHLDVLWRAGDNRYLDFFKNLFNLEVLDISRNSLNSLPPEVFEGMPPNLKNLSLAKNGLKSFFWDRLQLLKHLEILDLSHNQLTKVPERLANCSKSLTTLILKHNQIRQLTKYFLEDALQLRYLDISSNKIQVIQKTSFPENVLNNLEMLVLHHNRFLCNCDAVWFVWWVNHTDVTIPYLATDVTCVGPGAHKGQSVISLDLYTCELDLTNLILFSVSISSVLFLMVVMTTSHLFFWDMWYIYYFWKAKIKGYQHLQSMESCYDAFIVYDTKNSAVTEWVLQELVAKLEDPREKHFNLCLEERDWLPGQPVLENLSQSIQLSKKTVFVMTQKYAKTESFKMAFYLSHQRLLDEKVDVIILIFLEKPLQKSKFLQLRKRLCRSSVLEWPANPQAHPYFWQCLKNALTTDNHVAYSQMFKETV
smiles,measurement,setting,value
O=[N+]([O-])c1c(I)cccc1Oc1ccc(-c2nnco2)cc1,IC50,Toll-like receptor 8,620 nM
same,inhibition,THP-1,Active
O=C(Nc1ccc(Oc2cc(C(F)(F)F)cc(C(F)(F)F)c2)cc1)c1c(F)cccc1Cl,inhibition,[1],Dose-dependent effect
same,inhibition,[2],Active
O=C(Nc1ccc(Oc2cc(C(F)(F)F)cc(C(F)(F)F)c2)cc1)c1c(F)cccc1I,inhibition,[3],inactive
